Laboratory results from ChEMBL document CHEMBL2384950, “2-(3-Fluoro-4-methylsulfonylaminophenyl)propanamides as potent TRPV1 antagonists: structure activity relationships of the 2-oxy pyridine C-region” (Eur J Med Chem, 2013).

Assays:
[1] = molecular target: T1, Transient receptor potential cation channel subfamily V member 1 (Homo sapiens, UniProt Q8NER1); experiment: Antagonist activity at human TRPV1 expressed in CHOK1 cells assessed as inhibition of pH 6 to 6.3-induced activity by FLIPR assay; assay type: cell-based, CHO-K1
[2] = molecular target: T1, Transient receptor potential cation channel subfamily V member 1; experiment: Antagonist activity at human TRPV1 expressed in CHOK1 cells assessed as inhibition of capsaicin-induced activity by FLIPR assay; assay type: cell-based, CHO-K1
[3] = molecular target: T1, Transient receptor potential cation channel subfamily V member 1; experiment: Antagonist activity at human TRPV1 expressed in CHOK1 cells assessed as inhibition of N-arachidonoyldopamine-induced activity after 5 mins by FLIPR assay; assay type: cell-based, CHO-K1
[4] = molecular target: T1, Transient receptor potential cation channel subfamily V member 1; experiment: Antagonist activity at human TRPV1 expressed in CHOK1 cells assessed as inhibition of heat 45 degC-induced activity after 5 mins by FLIPR assay; assay type: cell-based, CHO-K1
[5] = test system: Mus musculus; experiment: Analgesic activity in NMRI mouse assessed as inhibition of formalin-induced nociceptive response at 0.3 mg/kg, po mesaured for 21 to 24 mins relative to control; assay type: functional
How it was run: (§1)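 Oral dosing in mice, randomized dose and vehicle groups, 10 animals per group, vehicle control each study. 20 μl 1% formalin in 0.9% NaCl injected subcutaneously into dorsal right hind paw. Time spent licking and biting the injected paw counted 21–24 min post-formalin. Reported as % inhibition (mean ± SEM) versus vehicle; Kruskal–Wallis test.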

[6] = test system: Mus musculus; experiment: Analgesic activity in NMRI mouse assessed as inhibition of formalin-induced nociceptive response at 0.1 mg/kg, po mesaured for 21 to 24 mins relative to control; assay type: functional; how it was run: as §1

T1 sequence (Q8NER1 whole entry): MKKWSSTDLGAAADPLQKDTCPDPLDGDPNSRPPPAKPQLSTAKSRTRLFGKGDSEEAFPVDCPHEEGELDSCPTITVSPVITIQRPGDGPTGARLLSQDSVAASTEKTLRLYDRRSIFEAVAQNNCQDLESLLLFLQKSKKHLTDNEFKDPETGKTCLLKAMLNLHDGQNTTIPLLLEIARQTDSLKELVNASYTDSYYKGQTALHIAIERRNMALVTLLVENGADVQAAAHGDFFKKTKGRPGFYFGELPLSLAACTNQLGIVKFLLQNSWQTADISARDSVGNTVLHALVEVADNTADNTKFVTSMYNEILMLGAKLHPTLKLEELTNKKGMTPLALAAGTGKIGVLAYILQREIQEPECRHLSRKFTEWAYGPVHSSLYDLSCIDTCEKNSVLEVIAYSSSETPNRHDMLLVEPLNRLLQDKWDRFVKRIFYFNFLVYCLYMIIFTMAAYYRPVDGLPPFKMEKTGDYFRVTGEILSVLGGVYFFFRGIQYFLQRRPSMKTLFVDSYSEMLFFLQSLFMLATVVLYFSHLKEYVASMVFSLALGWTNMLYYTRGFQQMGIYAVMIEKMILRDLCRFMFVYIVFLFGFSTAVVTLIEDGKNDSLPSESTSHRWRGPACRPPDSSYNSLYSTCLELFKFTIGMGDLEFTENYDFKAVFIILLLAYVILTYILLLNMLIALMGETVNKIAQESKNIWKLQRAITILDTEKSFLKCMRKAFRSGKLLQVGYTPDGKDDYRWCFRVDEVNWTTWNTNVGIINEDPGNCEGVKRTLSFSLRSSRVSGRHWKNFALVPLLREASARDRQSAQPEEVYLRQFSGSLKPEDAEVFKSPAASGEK

| IC50 [1] [nM] | Ki [2] [nM] | Structure (SMILES) | further results |
| --- | --- | --- | --- |
| 1990 | 44.5 | CC(C(=O)NCc1ccc(C(C)(C)C)cc1)c1ccc(NS(C)(=O)=O)c(F)c1 (stereo not given) |  |
|  |  | CC1CCN(c2nc(C(F)(F)F)ccc2CNC(=O)C(C)c2ccc(NS(C)(=O)=O)c(F)c2)CC1 (stereo not given) | Ki [3]: 0.23 nM; IC50 [4]: 4.5 nM |
|  |  | CC(C(=O)NCc1ccc(C(F)(F)F)nc1OCc1ccccc1)c1ccc(NS(C)(=O)=O)c(F)c1 (stereo not given) | inhibition in vivo at 0.3 mg/kg [5]: 54.1%; inhibition in vivo at 0.1 mg/kg [6]: 41.8%; Ki [3]: 0.001 nM; IC50 [4]: 52.3 nM |
| 27.6 | 0.5 | CC(C(=O)NCc1ccc(C(F)(F)F)nc1OCCc1ccccc1)c1ccc(NS(C)(=O)=O)c(F)c1 (stereo not given) |  |
| 653 | 2.6 | COc1ccc(COc2nc(C(F)(F)F)ccc2CNC(=O)C(C)c2ccc(NS(C)(=O)=O)c(F)c2)cc1 (stereo not given) |  |
| 69 | 0.8 | CC(C(=O)NCc1ccc(C(F)(F)F)nc1OCc1cccc(F)c1)c1ccc(NS(C)(=O)=O)c(F)c1 (stereo not given) |  |
| 95 | 4.9 | CC(C(=O)NCc1ccc(C(F)(F)F)nc1OCc1cccc(Cl)c1)c1ccc(NS(C)(=O)=O)c(F)c1 (stereo not given) |  |
| 93 | 1 | CC(C(=O)NCc1ccc(C(F)(F)F)nc1OCc1cc(F)cc(F)c1)c1ccc(NS(C)(=O)=O)c(F)c1 (stereo not given) |  |
| 114 | 2.6 | CC(C(=O)NCc1ccc(C(F)(F)F)nc1OCc1cc(Cl)cc(Cl)c1)c1ccc(NS(C)(=O)=O)c(F)c1 (stereo not given) |  |
| 174 |  | CC1CC(C)CC(Oc2nc(C(F)(F)F)ccc2CNC(=O)C(C)c2ccc(NS(C)(=O)=O)c(F)c2)C1 (stereo not given) |  |
| > 10000 |  | CC(C(=O)NCc1ccc(C(F)(F)F)nc1OC1CCNCC1)c1ccc(NS(C)(=O)=O)c(F)c1 (stereo not given) |  |
| 5.1 | 0.3 | CC(C(=O)NCc1ccc(C(F)(F)F)nc1OC[C@@H]1C[C@H]1C)c1ccc(NS(C)(=O)=O)c(F)c1 (stereo not given in full) |  |
| > 10000 |  | CC(C(=O)NCc1ccc(C(F)(F)F)nc1OCC1CCNCC1)c1ccc(NS(C)(=O)=O)c(F)c1 (stereo not given) |  |
|  | 49 | COCCOc1nc(C(F)(F)F)ccc1CNC(=O)C(C)c1ccc(NS(C)(=O)=O)c(F)c1 (stereo not given) |  |
|  | 50 | CCOCCOc1nc(C(F)(F)F)ccc1CNC(=O)C(C)c1ccc(NS(C)(=O)=O)c(F)c1 (stereo not given) |  |
|  |  | CC(C)COc1nc(C(F)(F)F)ccc1CNC(=O)C(C)c1ccc(NS(C)(=O)=O)c(F)c1 (stereo not given) | inhibition in vivo at 0.3 mg/kg [5]: 60.8%; inhibition in vivo at 0.1 mg/kg [6]: 63.4%; Ki [3]: 0.29 nM; IC50 [4]: 67.5 nM |
| > 10000 |  | CCC(CC)Oc1nc(C(F)(F)F)ccc1CNC(=O)C(C)c1ccc(NS(C)(=O)=O)c(F)c1 (stereo not given) |  |
|  | 0.5 | CCCCC(CCC)Oc1nc(C(F)(F)F)ccc1CNC(=O)C(C)c1ccc(NS(C)(=O)=O)c(F)c1 (stereo not given) |  |

| Structure (SMILES) | IC50 [1] [nM] | Ki [2] [nM] | further results |
| --- | --- | --- | --- |
| CC(C(=O)NCc1ccc(C(F)(F)F)nc1OCCC1CCCCN1C(=O)OC(C)(C)C)c1ccc(NS(C)(=O)=O)c(F)c1 (stereo not given) | 16.6 | 0.3 |  |
